Reference: ChEMBL document CHEMBL2434891, “Design, synthesis, and in vitro cancer cell growth inhibition evaluation and antimalarial testing of trioxanes installed in cyclic 2-enoate substructures” (Eur J Med Chem, 2013)

How the values were obtained:
HCT-116 = experiment: Cytotoxicity against human HCT116 cells after 72 hrs by SRB assay; format: functional, cell-based; conditions: HCT-116, 72 h
Procedure, shortened: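 Adherent cells grown at 37 °C and 5% CO2. Seeded at 1×10^4/well 24 h before dosing, then 72 h at 10–0.01 µg/mL final. Fixed with cold 50% TCA, stained with 0.4% SRB, dye extracted in 10 mM Tris, read at 540 nm.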

NCI-H23 = experiment: Cytotoxicity against human NCI-H23 cells after 72 hrs by SRB assay; format: functional; conditions: NCI-H23, 72 h
SF-539 = experiment: Cytotoxicity against human SF539 cells after 72 hrs by SRB assay; format: functional; conditions: SF-539, 72 h
OVCAR-5 = experiment: Cytotoxicity against human OVCAR5 cells after 72 hrs by SRB assay; format: functional; conditions: OVCAR-5, 72 h
HCT-15 = experiment: Cytotoxicity against human HCT15 cells after 72 hrs by SRB assay; format: functional; conditions: HCT-15, 72 h
SNB-75 = experiment: Cytotoxicity against human SNB75 cells after 72 hrs by SRB assay; format: functional; conditions: SNB-75, 72 h
KM12 = experiment: Cytotoxicity against human KM12 cells after 72 hrs by SRB assay; format: functional; conditions: KM12, 72 h
[1] = Cytotoxicity against human HBC5 cells after 72 hrs by SRB assay; format: functional; conditions: HBC5, 72 h
DMS-273 = experiment: Cytotoxicity against human DMS273 cells after 72 hrs by SRB assay; format: functional; conditions: DMS-273, 72 h
HT-29 = experiment: Cytotoxicity against human HT-29 cells after 72 hrs by SRB assay; format: functional; conditions: HT-29, 72 h
MKN-28 = experiment: Cytotoxicity against human MKN28 cells after 72 hrs by SRB assay; format: functional; conditions: MKN-28, 72 h
MKN-7 = experiment: Cytotoxicity against human MKN7 cells after 72 hrs by SRB assay; format: functional; conditions: MKN-7, 72 h
MCF7 = experiment: Cytotoxicity against human MCF7 cells after 72 hrs by SRB assay; format: functional; conditions: MCF7, 72 h
SF-295 = experiment: Cytotoxicity against human SF295 cells after 72 hrs by SRB assay; format: functional; conditions: SF-295, 72 h
SNB-78 = experiment: Cytotoxicity against human SNB78 cells after 72 hrs by SRB assay; format: functional; conditions: SNB-78, 72 h
NCI-H522 = experiment: Cytotoxicity against human NCI-H522 cells after 72 hrs by SRB assay; format: functional; conditions: NCI-H522, 72 h
MKN-74 = experiment: Cytotoxicity against human MKN74 cells after 72 hrs by SRB assay; format: functional; conditions: MKN-74, 72 h
U-251 = experiment: Cytotoxicity against human U251 cells after 72 hrs by SRB assay; format: functional; conditions: U-251, 72 h
SF-268 = experiment: Cytotoxicity against human SF268 cells after 72 hrs by SRB assay; format: functional; conditions: SF-268, 72 h
ACHN = experiment: Cytotoxicity against human ACHN cells after 72 hrs by SRB assay; format: functional
[2] = Cytotoxicity against human RXF631L cells after 72 hrs by SRB assay; format: functional; conditions: RXF 631, 72 h
DU-145 = experiment: Cytotoxicity against human DU145 cells after 72 hrs by SRB assay; format: functional; conditions: DU-145, 72 h
MV4-11 = experiment: Antiproliferative activity against human MV4-11 cells after 72 hrs by MTT assay; format: functional, cell-based; conditions: MV4-11, 72 h
MDA-MB-231 = experiment: Cytotoxicity against human MDA-MB-231 cells after 72 hrs by SRB assay; format: functional; conditions: MDA-MB-231, 72 h
NCI-H460 = experiment: Cytotoxicity against human NCI-H460 cells after 72 hrs by SRB assay; format: functional; conditions: NCI-H460, 72 h
LOX IMVI = experiment: Cytotoxicity against human LOXIMVI cells after 72 hrs by SRB assay; format: functional
St-4 = experiment: Cytotoxicity against human St-4 cells after 72 hrs by SRB assay; format: functional; conditions: St-4, 72 h
SK-OV-3 = experiment: Cytotoxicity against human SKOV3 cells after 72 hrs by SRB assay; format: functional; conditions: SK-OV-3, 72 h
[3] = read-out: LC50 (the source's name)
[4] = read-out: pLC50 (the source's name) (converted)

## COc1ccc(C2O[C@]34CC(c5cccc(Cl)c5)OC(=O)C3=C[C@@]2(C)OO4)cc1 (some centres not stated)
HCT-116
  IC50: 7.67 µM
  TGI: 20 µM
HCT-116; read-out: GI50
  GI50: 4.1 µM
HCT-116; [3]
  CC50: 100 µM
HCT-116; read-out: pGI50 (converted)
  GI50: 3.39 µM
HCT-116; [4]
  CC50: 70.8 µM
NCI-H23
  TGI: 40 µM
NCI-H23; read-out: GI50
  GI50: 18 µM
NCI-H23; [3]
  CC50: 93 µM
NCI-H23; read-out: pGI50 (converted)
  GI50: 16.6 µM
NCI-H23; [4]
  CC50: 79.4 µM
SF-539
  TGI: 23 µM
SF-539; read-out: GI50
  GI50: 8.4 µM
SF-539; [3]
  CC50: 55 µM
SF-539; read-out: pGI50 (converted)
  GI50: 2.75 µM
SF-539; [4]
  CC50: 13.5 µM
OVCAR-5
  TGI: 17 µM
OVCAR-5; read-out: GI50
  GI50: 5.3 µM
OVCAR-5; [3]
  CC50: 42 µM
OVCAR-5; read-out: pGI50 (converted)
  GI50: 2.75 µM
OVCAR-5; [4]
  CC50: 26.3 µM
HCT-15
  TGI: 24 µM
HCT-15; read-out: GI50
  GI50: 4.4 µM
HCT-15; [3]
  CC50: 100 µM
HCT-15; read-out: pGI50 (converted)
  GI50: 3.72 µM
HCT-15; read-out: pLC50 (converted)
  CC50: > 100 µM
SNB-75
  TGI: 28 µM
SNB-75; read-out: GI50
  GI50: 12 µM
SNB-75; [3]
  CC50: 67 µM
SNB-75; read-out: pGI50 (converted)
  GI50: 12.3 µM
SNB-75; [4]
  CC50: 63.1 µM
KM12
  TGI: 51 µM
KM12; read-out: GI50
  GI50: 25 µM
KM12; [3]
  CC50: 100 µM
KM12; read-out: pGI50 (converted)
  GI50: 17.8 µM
KM12; [4]
  CC50: 85.1 µM
[1]
  TGI: 8 µM
[1]; read-out: GI50
  GI50: 2.4 µM
[1]; [3]
  CC50: 44 µM
[1]; read-out: pGI50 (converted)
  GI50: 1.95 µM
[1]; [4]
  CC50: 8.71 µM
DMS-273
  TGI: 31 µM
DMS-273; read-out: GI50
  GI50: 14 µM
DMS-273; [3]
  CC50: 69 µM
DMS-273; read-out: pGI50 (converted)
  GI50: 10.2 µM
DMS-273; [4]
  CC50: 74.1 µM
HT-29
  TGI: 48 µM
HT-29; read-out: GI50
  GI50: 15 µM
HT-29; [3]
  CC50: 100 µM
HT-29; read-out: pGI50 (converted)
  GI50: 5.25 µM
HT-29; read-out: pLC50 (converted)
  CC50: > 100 µM
MKN-28
  TGI: 40 µM
MKN-28; read-out: GI50
  GI50: 14 µM
MKN-28; [3]
  CC50: 100 µM
MKN-28; read-out: pGI50 (converted)
  GI50: 11 µM
MKN-28; read-out: pLC50 (converted)
  CC50: > 100 µM
MKN-7
  TGI: 31 µM
MKN-7; read-out: GI50
  GI50: 10 µM
MKN-7; [3]
  CC50: 97 µM
MKN-7; read-out: pGI50 (converted)
  GI50: 3.47 µM
MKN-7; [4]
  CC50: 89.1 µM
MCF7
  TGI: 27 µM
MCF7; read-out: GI50
  GI50: 11 µM
MCF7; [3]
  CC50: 69 µM
MCF7; read-out: pGI50 (converted)
  GI50: 10 µM
MCF7; [4]
  CC50: 87.1 µM
SF-295
  TGI: 33 µM
SF-295; read-out: GI50
  GI50: 18 µM
SF-295; [3]
  CC50: 62 µM
SF-295; read-out: pGI50 (converted)
  GI50: 18.2 µM
SF-295; [4]
  CC50: 60.3 µM
SNB-78
  TGI: 34 µM
SNB-78; read-out: GI50
  GI50: 14 µM
SNB-78; [3]
  CC50: 84 µM
SNB-78; read-out: pGI50 (converted)
  GI50: 12.6 µM
SNB-78; [4]
  CC50: 91.2 µM
NCI-H522
  TGI: 8.6 µM
NCI-H522; read-out: GI50
  GI50: 2.7 µM
NCI-H522; [3]
  CC50: 100 µM
NCI-H522; read-out: pGI50 (converted)
  GI50: 2 µM
NCI-H522; [4]
  CC50: 22.4 µM
MKN-74
  TGI: 44 µM
MKN-74; read-out: GI50
  GI50: 15 µM
MKN-74; [3]
  CC50: 100 µM
MKN-74; read-out: pGI50 (converted)
  GI50: 14.1 µM
MKN-74; [4]
  CC50: 95.5 µM
U-251
  TGI: 36 µM
U-251; read-out: GI50
  GI50: 18 µM
U-251; [3]
  CC50: 73 µM
U-251; read-out: pGI50 (converted)
  GI50: 15.8 µM
U-251; [4]
  CC50: 69.2 µM
SF-268
  TGI: 41 µM
SF-268; read-out: GI50
  GI50: 18 µM
SF-268; [3]
  CC50: 94 µM
SF-268; read-out: pGI50 (converted)
  GI50: 13.8 µM
SF-268; [4]
  CC50: 91.2 µM
ACHN
  TGI: 29 µM
ACHN; read-out: GI50
  GI50: 16 µM
ACHN; [3]
  CC50: 55 µM
ACHN; read-out: pGI50 (converted)
  GI50: 15.5 µM
ACHN; [4]
  CC50: 56.2 µM
[2]
  TGI: 30 µM
[2]; read-out: GI50
  GI50: 16 µM
[2]; [3]
  CC50: 56 µM
[2]; read-out: pGI50 (converted)
  GI50: 16.6 µM
[2]; [4]
  CC50: 58.9 µM
DU-145
  TGI: 29 µM
DU-145; read-out: GI50
  GI50: 15 µM
DU-145; [3]
  CC50: 54 µM
DU-145; read-out: pGI50 (converted)
  GI50: 16.6 µM
DU-145; [4]
  CC50: 56.2 µM
MV4-11
  IC50: 0.549 µM
MDA-MB-231
  TGI: 26 µM
MDA-MB-231; read-out: GI50
  GI50: 12 µM
MDA-MB-231; [3]
  CC50: 58 µM
MDA-MB-231; read-out: pGI50 (converted)
  GI50: 5.37 µM
MDA-MB-231; [4]
  CC50: 51.3 µM
NCI-H460
  TGI: 38 µM
NCI-H460; read-out: GI50
  GI50: 19 µM
NCI-H460; [3]
  CC50: 77 µM
NCI-H460; read-out: pGI50 (converted)
  GI50: 20 µM
NCI-H460; [4]
  CC50: 81.3 µM
LOX IMVI
  TGI: 12 µM
LOX IMVI; read-out: GI50
  GI50: 3.1 µM
LOX IMVI; [3]
  CC50: 60 µM
LOX IMVI; read-out: pGI50 (converted)
  GI50: 2.04 µM
LOX IMVI; [4]
  CC50: 7.59 µM
St-4
  TGI: 47 µM
St-4; read-out: GI50
  GI50: 19 µM
St-4; [3]
  CC50: 100 µM
St-4; read-out: pGI50 (converted)
  GI50: 17.8 µM
St-4; read-out: pLC50 (converted)
  CC50: > 100 µM
SK-OV-3
  TGI: 29 µM
SK-OV-3; read-out: GI50
  GI50: 16 µM
SK-OV-3; [3]
  CC50: 54 µM
SK-OV-3; read-out: pGI50 (converted)
  GI50: 19.1 µM
SK-OV-3; [4]
  CC50: 58.9 µM
